Assay results: article PMC6936494 (Proceedings of the National Academy of Sciences of the …, 2019)
Entries after “also recorded” stand apart in the source; their conditions may differ. Where two headings read alike, the source gives them in different places.

Assays:
[1] = molecular target: N-terminal domain of LiaX (Enterococcus faecalis); assay: MST
[2] = molecular target: N-terminal domain of LiaX (Enterococcus faecalis); assay: MST; remark: listed apart in the source
OG1RF and S613 = details: including against E. faecalis; ref [23], [24]; cited from earlier work
[3] = molecular target: T1, N-terminal domain of LiaX (Enterococcus faecalis, UniProt Q834B6); assay: Microscale thermophoresis with His-tag specific dye, N-terminal domain of LiaX; assay type: binding, Enterococcus faecalis S613
T1 sequence (Q834B6 1-275): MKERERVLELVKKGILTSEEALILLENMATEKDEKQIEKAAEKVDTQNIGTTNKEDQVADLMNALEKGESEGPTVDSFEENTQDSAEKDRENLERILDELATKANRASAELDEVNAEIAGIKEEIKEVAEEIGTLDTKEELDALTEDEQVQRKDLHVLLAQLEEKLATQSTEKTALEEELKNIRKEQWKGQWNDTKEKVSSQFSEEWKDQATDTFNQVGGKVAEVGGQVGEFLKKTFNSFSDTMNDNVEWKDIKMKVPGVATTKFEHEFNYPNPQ

N-terminal LiaX = molecular target: T2, N-terminal LiaX (Enterococcus faecalis, UniProt Q834B6); assay: LL-37 binding by microscale thermophoresis, amine reactive dye, N-terminal LiaX; set-up: species or system Enterococcus faecalis S613
T2 sequence (Q834B6 1-277): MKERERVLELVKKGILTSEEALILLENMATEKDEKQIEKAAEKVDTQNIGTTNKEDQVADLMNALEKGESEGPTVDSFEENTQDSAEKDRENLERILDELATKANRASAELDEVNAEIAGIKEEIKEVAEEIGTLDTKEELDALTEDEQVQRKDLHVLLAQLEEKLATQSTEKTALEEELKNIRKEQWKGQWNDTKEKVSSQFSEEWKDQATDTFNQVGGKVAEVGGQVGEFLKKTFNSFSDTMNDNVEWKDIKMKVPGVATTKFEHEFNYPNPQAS
Procedure, shortened: (§1)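 Recombinant LiaX (full length or N-terminal domain, His/SUMO-tagged) was expressed in E. coli BL-21 and nickel-column purified, then labeled with NT-647. Microscale thermophoresis ran at 25% LED power in 0.1 M phosphate buffer pH 7.4, 0.0027 M KCl, 0.137 M NaCl and 1 mM TCEP, with or without 5% DMSO. Fluorescence changes were recorded across increasing LL-37 variant concentrations to derive Kd.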

full length LiaX = molecular target: T3, full length LiaX (Enterococcus faecalis, UniProt Q834B6); assay: LL-37 binding by microscale thermophoresis, amine reactive dye, full length LiaX; set-up: species or system Enterococcus faecalis S613
T3 sequence (Q834B6 1-533): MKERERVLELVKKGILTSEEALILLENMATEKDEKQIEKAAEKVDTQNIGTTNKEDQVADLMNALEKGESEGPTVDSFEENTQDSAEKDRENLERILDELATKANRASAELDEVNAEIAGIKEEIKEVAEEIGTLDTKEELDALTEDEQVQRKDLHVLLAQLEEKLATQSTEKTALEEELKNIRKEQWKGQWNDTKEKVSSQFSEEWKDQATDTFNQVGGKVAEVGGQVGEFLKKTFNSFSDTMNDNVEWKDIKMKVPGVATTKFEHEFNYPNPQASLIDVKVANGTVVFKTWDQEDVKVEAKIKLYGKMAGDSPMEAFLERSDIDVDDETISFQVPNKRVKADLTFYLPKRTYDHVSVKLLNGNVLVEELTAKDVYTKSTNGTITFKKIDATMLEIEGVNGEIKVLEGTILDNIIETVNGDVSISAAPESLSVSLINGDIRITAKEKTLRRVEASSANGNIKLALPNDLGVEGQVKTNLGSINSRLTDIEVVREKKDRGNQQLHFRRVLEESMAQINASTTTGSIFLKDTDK
Procedure, shortened: as §1

E. faecalis strains = assay: LL-37 killing assay; assay type: cell-based, Enterococcus faecalis; details: OG1RFΔliaR; 50 µg/ml LL-37, 2 h
[4] = tested on: Staphylococcus aureus ATCC29213; assay: DAP MIC by broth microdilution with exogenous LiaX or N-terminal LiaX, S. aureus; assay type: cell-based; details: 50 nM exogenous protein
E. faecalis [5] = assay: C. elegans infection assay with exogenous N-terminal LiaX; assay type: in vivo, Enterococcus faecalis; host Caenorhabditis elegans
Procedure, shortened: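 Recombinant N-terminal LiaX domain (His/SUMO-tagged) was expressed in E. coli BL-21 and nickel-column purified. Synchronized young adult worms (60–90) were infected with E. faecalis on BHI agar plus gentamicin (10 µg/mL). They were then moved to a liquid killing format (20% BHI broth, 80% M9W buffer) containing N-terminal LiaX at 0.1 to 500 nM, held at 25 °C, and deaths scored daily. Results come from 3 independent experiments, with Kaplan–Meier log-rank or 1-way ANOVA analysis.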

liaFSR and liaXYZ = assay: qRT-PCR for liaFSR and liaXYZ expression; assay type: cell-based, Enterococcus faecalis; details: OG1RF
[6] = tested on: DAP-S E. faecalis strains; assay type: cell-based, Enterococcus faecalis
E. faecalis [7] = assay: Growth kinetics with LiaX; assay type: cell-based, Enterococcus faecalis; details: functional concentrations; 100 nM in BHI, OD600, 24 h

human cathelicidin LL-37 (peptide)
Kd [1]: 5.27 µM
Kd [2]: 10.6 µM

SSLLEKGLDGAKKAVGGLGKLGKDAVEDLESVGKGAVHDVKDVLDSVL [DCD-1L]
antimicrobial activity (OG1RF and S613): broad-spectrum antimicrobial activity, including against E. faecalis
binding affinity to N-terminal domain of LiaX ([3]; His-tag specific dye, DCD-1L tested up to 1,000 µM): no detectable binding affinity

CC[C@H](C)[C@H](NC(=O)[C@H](CCCCN)NC(=O)[C@H](CCC(=O)O)NC(=O)[C@H](CCCCN)NC(=O)[C@H](CO)NC(=O)[C@H](CCCCN)NC(=O)[C@H](CCCNC(=N)N)NC(=O)[C@H](Cc1ccccc1)NC(=O)[C@H](Cc1ccccc1)NC(=O)[C@H](CC(=O)O)NC(=O)CNC(=O)[C@H](CC(C)C)NC(=O)[C@@H](N)CC(C)C)C(=O)NCC(=O)N[C@@H](CCCCN)C(=O)N[C@@H](CCC(=O)O)C(=O)N[C@@H](Cc1ccccc1)C(=O)N[C@@H](CCCCN)C(=O)N[C@@H](CCCNC(=N)N)C(=O)N[C@H](C(=O)N[C@H](C(=O)N[C@@H](CCC(N)=O)C(=O)N[C@@H](CCCNC(=N)N)C(=O)N[C@H](C(=O)N[C@@H](CCCCN)C(=O)N[C@@H](CC(=O)O)C(=O)N[C@@H](Cc1ccccc1)C(=O)N[C@@H](CC(C)C)C(=O)N[C@@H](CCCNC(=N)N)C(=O)N[C@@H](CC(N)=O)C(=O)N[C@@H](CC(C)C)C(=O)N[C@H](C(=O)N1CCC[C@H]1C(=O)N[C@@H](CCCNC(=N)N)C(=O)N[C@H](C(=O)N[C@@H](CCC(=O)O)C(=O)N[C@@H](CO)C(=O)O)[C@@H](C)O)C(C)C)[C@@H](C)CC)C(C)C)[C@@H](C)CC [LL-37]
Kd (N-terminal LiaX): 10.6 ± 0.43 µM
Kd (full length LiaX): 8.26 ± 0.28 µM
Kd [3]: 5.27 ± 1.14 µM

B1: N-terminal LiaX: purified N-terminal LiaX (residues 1-277; His-tagged variant residues 1-275) (protein)
chain: T1 sequence (Q834B6 1-275)
modifications: labeled with a RED-tris-NTA his-tag specific dye (NanoTemper); left off: His6, C-terminal, kept
protection from LL-37 killing (E. faecalis strains): did not protect OG1RFΔliaR from LL-37–mediated killing
change in DAP MIC [4]: did not change under any condition
virulence in C. elegans (E. faecalis [5]; OG1RF and S613, 100 nM purified N-terminal LiaX (Fig. 6), listed as N terminus of LiaX): more virulent; also recorded: increased virulence
virulence in C. elegans, dose dependence (E. faecalis [5]; OG1RF or S613, 5-100 nM N-terminus LiaX): dose-dependent manner
virulence in C. elegans (E. faecalis [5]; OG1RFΔliaR and TMΔliaR, exogenous N terminus of LiaX): did not, however, alter the virulence
transcription of liaFSR and liaXYZ (liaFSR and liaXYZ; 50 nM protein without DAP, vs untreated): no effect on the levels of transcription
LiaFSR activation relative to DAP alone or DAP with full-length LiaX (liaFSR and liaXYZ; N terminus of LiaX plus DAP): significantly higher and more pronounced
transcription of liaFSR and liaXYZ (liaFSR and liaXYZ; protein plus subinhibitory DAP, listed as N terminus of LiaX): maximal activation of the LiaFSR cell envelope stress response; also recorded: highly up-regulated
increase in DAP MIC ([6]; OG1RF, 50 nM exogenous protein): over 8 fold
protection against DAP ([6]; OG1RF, 1 to 100 nM N-terminal LiaX, up to 200 nM full-length LiaX): high level of protection to OG1RF in a concentration-dependent manner
protection against DAP ([6]; OG1RFΔliaR, 50 nM exogenous protein): did not protect OG1RFΔliaR against DAP
increase in DAP MIC ([6]; S613, 50 nM exogenous protein): over 8 fold
effect on growth of E. faecalis (E. faecalis [7]): no impact on the growth
